Screening results (PubChem BioAssay)
Env fusion inh: inhibitors of HIV Env-mediated cell fusion | AID 651610 | HeLa-JRFL Env/CEM21 cell fusion, luciferase | inhibition, % at 12.3 µM | 1.1% of 360,000 active;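 active means mean replicate inhibition score of at least 50 and every replicate individually at or above 50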;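 further: 0% = plate neutral controls and 100% = maraviroc near 300 nM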
INS-1E GSIS act: GLuc luminescence reporter in INS-1E cells, primary screen for activators of glucose-dependent secretion of insulin; INS-1E GLuc reporter insulin secretion, 2-3 h; activation, % at 16.6 µM; 0.61% of 370,000 active;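 active means lowest replicate activation of at least 40%, so every replicate reaches that level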;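 further: 0% = median of neutral control wells and 100% = median of IBMX positive control wells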
GSK3B inh: blocks human GSK3beta kinase activity; P49841; GST-GSK3beta kinase, ADP-Glo luminescence, 60 min; hits give low values; activity score (negative = inhibition), % at 10 µM; 0.038% of 300,000 active;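 active means more than half of replicate wells score below -50%, meaning over 50% inhibition versus plate controls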;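 further: 0% = median DMSO wells and -100% = median GW8510 positive control wells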
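Assay system: GST-tagged human GSK3beta kinase, cell-free; Input: 1.6 ng GSK3beta; Medium: Tris/MgCl2 kinase buffer; Timing: 60 min enzyme reaction, room temperature; Signal: ADP-Glo luminescence quantifying ADP generated by kinase; Evaluation: score relative to plate controls; Benchmarks: DMSO neutral wells and GW8510 at 20 µM as positive.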
CDK5 inh: inhibitors of human CDK5/p35 kinase | Q00535+Q15078 | Recombinant CDK5/p35, ADP-Glo luminescence, 60 min | inhibition, % at 10 µM | 0.01% of 330,000 active | AID 488839;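 active means highest replicate inhibition of at least 50% and at least 75% of replicates reaching 50%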;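 further: plate controls were DMSO neutral control for no effect and GW8510 at 10 µM for full effect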
GSK3A inh: inhibitors of human GSK-3 alpha kinase; 0.1% of 320,000 active; ADP-Glo luminescence, 60 min; P49840; inhibition, % at 10 µM;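 active means more than half of replicates show inhibition above 20%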;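 further: GST-tagged GSK-3 alpha with peptide substrate and 25 µM ATP; 0% = DMSO neutral wells and 100% = GW8510 positive control wells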
Target sequence (P49840 whole entry, looked up): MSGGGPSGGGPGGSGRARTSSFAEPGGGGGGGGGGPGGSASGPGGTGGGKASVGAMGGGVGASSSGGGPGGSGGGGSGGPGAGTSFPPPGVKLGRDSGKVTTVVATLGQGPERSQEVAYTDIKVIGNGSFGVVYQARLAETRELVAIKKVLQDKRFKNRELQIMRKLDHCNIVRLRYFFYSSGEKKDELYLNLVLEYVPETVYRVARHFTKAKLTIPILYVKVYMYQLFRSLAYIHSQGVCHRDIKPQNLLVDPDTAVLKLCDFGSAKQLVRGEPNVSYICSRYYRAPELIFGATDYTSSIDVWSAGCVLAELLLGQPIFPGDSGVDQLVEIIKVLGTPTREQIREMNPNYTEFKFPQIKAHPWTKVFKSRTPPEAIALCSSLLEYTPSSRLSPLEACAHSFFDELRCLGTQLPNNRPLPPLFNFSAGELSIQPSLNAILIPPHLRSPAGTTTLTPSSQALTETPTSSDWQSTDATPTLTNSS
STK33 inh: human STK33 kinase inhibition; inhibition, % at 10 µM; purified STK33, MBP phosphorylation, ADP-Glo luminescence; AID 2661; Q9BYT3; 0.073% of 320,000 active;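 active means inhibition at or above 25%, using the most active replicate where run in duplicate; inactive means inhibition below 25%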
Numbers without * were called inactive; x = no result shown; [ ] = dose if it differs, or a comment. Only some compounds are listed: those with a hit (about 1.4% of all), similar ones and a draw of the others.

SMILES | Env fusion inh | INS-1E GSIS act | GSK3B inh | CDK5 inh | GSK3A inh | STK33 inh
N#CC(C#N)=Cc1c[nH]c(=O)c(C#N)c1Nc1ccccc1 | -7 | -2 | -25 | x | 74* | -2
CO[C@H]1CN(C)C(=O)c2ccc(NC(=O)Nc3cccc(F)c3)cc2OC[C@H](C)NC[C@H]1C | 75*[16.7 µM] | 18 | x | x | x | x
COc1ccccc1NC(=O)N[C@@H]1CC[C@H](CCNS(=O)(=O)c2ccc(C)cc2)O[C@H]1CO | x | 0 | x | x | x | x
COc1ccc(-c2noc(CCCC(=O)N3CCN(c4cc(C)ccc4C)CC3)n2)cc1 | x | -8 | x | 0 | x | x
COc1ccc2c3c([nH]c2c1)[C@@H](CO)N(S(=O)(=O)c1cn(C)cn1)CC31CCN(Cc2ccccc2)CC1 | x | -11 | x | x | x | x
O=C(Cc1cccs1)N(Cc1cccs1)C1(C(=O)NC2CCCCC2)CCCCC1 | 79* | x | -2 | 1 | 1 | -1
C[C@@H]1CCCCO[C@@H](CN(C)Cc2ccc(C(F)(F)F)cc2)[C@H](C)CN([C@@H](C)CO)C(=O)c2cc(NC(=O)NC3CCCCC3)ccc2O1 | 21[16.7 µM] | -20 | x | x | x | x
CCOC(=O)c1c(NC(=O)CSc2nnnn2C)sc(C)c1-c1ccc(C)cc1 | 81* | 2 | -1 | 0 | -3 | 3
C[C@H](CO)N1C[C@H](C)[C@H](CN(C)Cc2ccc(Cl)c(Cl)c2)Oc2c(NS(=O)(=O)c3ccc(Cl)cc3)cccc2C1=O | 91*[16.7 µM] | x | x | x | x | x
CCCNC(=O)N1C[C@H]2[C@@H](c3ccccc31)[C@@H](CO)N2C(=O)Nc1ccccc1 | x | -6 | x | x | x | x
O=C(Cc1ccccc1)N[C@@H]1C=C[C@@H](CC(=O)N2CCCCC2)O[C@@H]1CO | 14[16.7 µM] | -11 | x | x | x | x
COc1ccc(-c2ccc3c(c2)O[C@@H](CN(C)CC2CC2)[C@@H](C)CN([C@@H](C)CO)S3(=O)=O)cc1 | -7[16.7 µM] | 5 | x | x | x | x
CCC(=O)Nc1nnc(-c2cccs2)s1 | -28 | 14 | 4 | 5 | -1 | -2
O=C(C[C@H]1C[C@H]2c3cc(NC(=O)Nc4ccccc4)ccc3O[C@H]2[C@H](CO)O1)NCC1CC1 | x | 4 | x | x | x | x
O=C(NC1CCCCC1)C(c1cccs1)N(C(=O)Cc1c[nH]c2ccccc12)c1ccc(F)cc1 (configuration not stated) | 87* | x | 0 | 0 | 0 | -1
C[C@H](CO)N1C[C@H](C)[C@H](CN(C)S(=O)(=O)c2cccs2)Oc2c(NC(=O)C3CCOCC3)cccc2C1=O | x | 16 | x | x | x | x
CCC1(C)Cc2ccccc2-c2nc(SC)[nH]c(=O)c21 (configuration not stated) | 80* | 60* | -2 | 1 | 1 | 0
CCCN(CC(=O)Nc1ccccc1OC)C(=O)c1cccc(S(=O)(=O)NCc2ccccc2)c1 | 90* | -38 | -2 | -1 | -4 | -1
NC(N)=Nc1nc(C2COc3ccccc3O2)cs1 (configuration not stated) | -82 | 5 | -25 | -1 | 1 | 4
CC(C)NC(=O)NCC[C@H]1CC[C@H](NC(=O)CN(C)C)[C@H](CO)O1 | -12[16.7 µM] | -1 | x | x | x | x
COc1ccc(N2C(=O)c3ccccc3NC(=O)C2C(=O)NCCc2ccccc2F)cc1 (configuration not stated) | 58* | -24 | x | x | x | x
C[C@@H]1CN([C@@H](C)CO)C(=O)c2cccc(NS(=O)(=O)c3ccccc3)c2O[C@H]1CN(C)Cc1ccc(Cl)c(Cl)c1 | -8[16.7 µM] | -39 | x | x | x | x
N#CN=CN1CC=C(c2ccc(Cl)cc2)CC1 | 63* | 67* | x | x | x | x
C[C@@H]1CN([C@@H](C)CO)C(=O)CCCn2nncc2CO[C@H]1CN(C)Cc1ccc(C(=O)O)cc1 | x | -4 | x | x | x | x
Cc1cccc(N2CCN(C(=O)CNC(=O)C3CCCCC3)CC2)c1C | 56* | 16 | x | 1 | x | x
SMILES | Env fusion inh | INS-1E GSIS act | GSK3B inh | CDK5 inh | GSK3A inh | STK33 inh
C[C@@H](NC(=O)C[C@@H]1C[C@H]2c3cc(NC(=O)Nc4ccccc4F)ccc3O[C@H]2[C@H](CO)O1)c1ccccc1 | -1[16.7 µM] | 12 | x | x | x | x
C[C@@H]1CN([C@H](C)CO)C(=O)c2cccc(NC(=O)c3nc4ccccc4s3)c2O[C@@H]1CN(C)C(=O)NC1CCCCC1 | x | -19 | x | x | x | x
C[C@H]1CN([C@@H](C)CO)C(=O)Cc2cc(NS(C)(=O)=O)ccc2O[C@H]1CN(C)S(=O)(=O)c1ccc(F)cc1 | 5[16.7 µM] | 6 | x | x | x | x
CCN(CC)Cc1c(C(=O)N/N=C/c2ccncc2)nnn1-c1nonc1N | -25 | 2 | 2 | 0 | 101* | 4
O=C(NNc1ccccc1[N+](=O)[O-])Nc1ccc(Cl)c(Cl)c1 | 52 | x | 2 | 0 | -1 | -3
CO[C@@H](CN(C)S(=O)(=O)c1cccc(Cl)c1)[C@@H](C)CN([C@@H](C)CO)S(=O)(=O)c1cccc(Cl)c1 | x | -11 | x | x | x | x
O=C(C1CCOCC1)N1[C@@H](CO)[C@@H]2c3ccccc3NC[C@@H]21 | x | 0 | x | x | x | x
C[C@@H](NC(=O)C[C@@H]1C[C@@H]2c3cc(NC(=O)Nc4ccccc4F)ccc3O[C@@H]2[C@@H](CO)O1)c1ccccc1 | 15[16.7 µM] | 105* | x | x | x | x
C[C@H](CO)N1C[C@H](C)[C@@H](CN(C)CC2CC2)Oc2cc(-c3cncnc3)ccc2S1(=O)=O | -11[16.7 µM] | 1 | x | x | x | x
C[C@H](C(=O)N(C)C[C@@H]1OCc2ccccc2-c2c(n(C)c3ccccc23)C(=O)N([C@@H](C)CO)C[C@H]1C)c1ccccc1 | 67*[16.7 µM] | -26 | x | x | x | x
CCn1cc(C(=O)NC2CCCc3c2cnn3-c2cccc(C)c2C)cn1 (configuration not stated) | 57* | -23 | 1 | -5 | 0 | -1
CN1c2ccc(-c3cccc(C#N)c3)cc2[C@H]2[C@H](CCN2S(=O)(=O)c2ccccc2F)[C@@H]1CO | x | 5 | x | x | x | x
Cc1nn(Cc2c(F)c(F)c(F)c(F)c2F)c(C)c1NC(=O)c1ccc(COc2ccc(Cl)cc2Cl)o1 | 68* | -43 | 0 | 1 | -1 | -2
CN(Cc1cccs1)C(=O)COc1cccc(-n2cnnn2)c1 | -93 | x | -2 | -1 | 0 | 0
C[C@H]1CN([C@@H](C)CO)S(=O)(=O)c2ccc(Br)cc2O[C@H]1CN(C)S(=O)(=O)c1ccc(F)cc1 | 63*[16.7 µM] | -30 | x | x | x | x
O=C(N/N=C/c1cn(-c2ccccc2)nc1-c1cccnc1)c1cccnc1 | -12 | 11 | -2 | -3 | 0 | -1
O=C(COC(=O)c1cn(-c2ccccc2)nc1-c1ccc(F)cc1)Nc1ncc(Cl)cc1Cl | -11 | -1 | -3 | 0 | -4 | -1
COc1ccccc1Nc1c2c(nc3ccc(N)cc13)CCCC2 | 11 | 65* | -2 | -3 | 3 | 1
